# Assay results of several laboratories.
# Compare with care: the assays were run in different laboratories.
# Target: Serine/threonine-protein kinase 10 (STK10, Homo sapiens, UniProt O94804)
Structure (SMILES),observed,mode,technique,tested at,quantity,result
Cn1cncc1[C@@](O)(COc1ccc(C#N)cc1-c1ccc(OC(F)(F)F)cc1)c1ccc(C#N)cc1,cell-free assay,,competition with immobilised ligand,1 µM,remaining binding,100%
CC(C)(C)c1cc(C=C(C#N)C#N)cc(Br)c1O,enzyme activity,inhibitor,,0.5 µM,remaining activity,95.4%
Nc1ncc(-c2nc(N3CCOCC3)nc(N3CCOCC3)n2)c(C(F)F)n1,binding,,competition with immobilised ligand,10 µM,remaining binding,64%
COc1ncccc1-c1cnn2ccc(N3CCN(C(=O)OC(C)C)CC3)nc12,binding,,competition with immobilised ligand,1 µM,remaining binding,63%
Cc1nn(C)cc1-c1nc2c(N3CCN(Cc4ccc(Cl)cc4)CC3)c(Cl)cnc2[nH]1,binding,,competition with immobilised ligand,1 µM,remaining binding,100%
N#CC1(c2ccccn2)CCN(Cc2cc(C(=O)O)c(=O)n3ccccc23)CC1,cell-free assay,,competition with immobilised ligand,1 µM,remaining binding,100%
O=c1[nH]c2ccccc2n1C1CCN(Cc2ccc(-c3[nH]c4cc5ncnc5cc4nc3-c3ccccc3)cc2)CC1,cell-free assay,,,0.5 µM,remaining signal,92.6%
COc1cc(Nc2ncc(F)c(Nc3ccc4c(n3)NC(=O)C(C)(C)O4)n2)cc(OC)c1OC,binding,,,10 µM,inhibition,100%
